The whole screen tested about 200,000 compounds, of which about 170 (0.085%) were called active.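 How the source made its calls: active means inhibition above 40% at the single screening dose; inactive means the rest.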 Only a selection was taken, and actives are over-represented in it overall.
biological target: DNA repair protein RAD51 homolog 1 (Homo sapiens) (UniProt Q06609); test: human RAD51 strand exchange inhibitors, primary screen, biochemical, fluorescence (AID 1385); conditions: hRad51 DNA strand exchange, fluorescence dequenching; at 10 µM; stronger effect = higher value;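 further: 0% = DMSO control wells and 100% = blanks with heterologous ssDNA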
Sequence (Q06609 whole entry, looked up): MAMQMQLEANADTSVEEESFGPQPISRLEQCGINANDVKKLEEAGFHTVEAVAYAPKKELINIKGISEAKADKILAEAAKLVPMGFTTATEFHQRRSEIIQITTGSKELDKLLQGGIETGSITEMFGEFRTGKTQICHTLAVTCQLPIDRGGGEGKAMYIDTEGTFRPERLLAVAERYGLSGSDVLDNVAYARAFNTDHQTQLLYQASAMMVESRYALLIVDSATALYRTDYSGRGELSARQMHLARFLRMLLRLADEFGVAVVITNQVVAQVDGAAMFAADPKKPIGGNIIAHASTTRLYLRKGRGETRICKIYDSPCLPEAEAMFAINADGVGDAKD
Outline: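 material = hRad51 filaments on single-stranded DNA | timing = filaments 15 min 37 °C, then compound 30 min | signal = FRET fluorescence dequenching, excitation 485 nm, emission 520 nm | benchmarks = control wells and blank wells on each plate | evaluation = percent inhibition relative to plate controls and blanks | compound = 10 µM final, single point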

SMILES | inhibition
Cc1c(NC(=O)CN2C(=O)C(=O)N(Cc3ccccc3)C2=O)c(=O)n(-c2ccccc2)n1C | 1.05% (inactive)
COc1cccc(CC(=O)Nc2ccc(-c3csc(C)n3)cc2)c1 | 6% (inactive)
COc1ccccc1-n1cn[nH]c1=S | 26.3% (inactive)
CCn1c(CN2C(=O)CSc3ccccc32)n[nH]c1=S | 3.47% (inactive)
CCSC1=NCCN1C(=O)c1ccc(S(=O)(=O)N(CC)CC)cc1 | 40.5% (active)
COc1ccc(C(=O)O/N=C(\N)Cc2ccc(Cl)cc2Cl)cc1OC | 1.56% (inactive)
OCC[C@H]1C[C@H](O)[C@@H](O)[C@]2(CCCCO2)O1 | -1.38% (inactive)
CCC(C)(NC(=O)c1ccccn1)C(=O)NC1CCCCC1 (stereo unspecified) | 14.2% (inactive)
O=c1cc(CCl)nc2scc(-c3ccccc3)n12 | -3.51% (inactive)
NCC(=O)c1cccc2ccc[n+]([O-])c12 | -0.26% (inactive)
CCC(=O)NC(=Nc1nc2ccccc2s1)NC(=O)CC | -4.35% (inactive)
Cc1ccnc(NC(=O)c2ccc(NC(=O)c3ccco3)cc2)c1 | -5.85% (inactive)
CC(=O)NCc1ccc(S(=O)(=O)NC2CCN(Cc3ccccc3)CC2)cc1 | -43.1% (inactive)
O=C1N=C(N2CCc3ccccc3C2)S/C1=C\c1ccc(O)cc1 | -11.2% (inactive)
Cc1cc(C)nc(Nc2n[nH]c(-c3ccccc3N)n2)n1 | 22.9% (inactive)
COc1ccc(CCNC2=CC(=O)CC(C)(C)C2)cc1 | 3.57% (inactive)
O=C(O)CC12CC3CC(C1)CC(n1ncc(NCc4ccc(F)cc4)c(Cl)c1=O)(C3)C2 | -1.62% (inactive)
O=S(=O)(Nc1ccc(Cl)cn1)c1cnc(Cl)c(Br)c1 | 12% (inactive)
CC1(C)CC(=O)C=C(Nc2ccccc2)C1 | 8.69% (inactive)
CCOC(=O)c1cc(C)nc(S(C)(=O)=O)c1C#N | 16% (inactive)
COC(=O)c1ccc(COc2cc([N+](=O)[O-])cc3cccnc23)cc1 | -2.29% (inactive)
S=c1nc2ccccc2c2nc(-c3cccnc3)[nH]n12 | 1.9% (inactive)
C=CCSc1nnc(NC(=O)c2ccc(NC(C)=O)cc2)s1 | 4.61% (inactive)
CCn1c(=O)c2cc(C(=O)Nc3cccc(C(C)=O)c3)sc2c2ccccc21 | -1.26% (inactive)
Cc1cc(NC(=O)OC(C)C)ccc1-c1ccc(NC(=O)OC(C)C)cc1C | -19.8% (inactive)
COCc1cc(=O)[nH]c(-c2ccc(C(F)(F)F)cc2)n1 | 7.88% (inactive)
